Assay [1] relates to Rattus norvegicus. Briefly: Effect on number of animals not entering the dark chamber after administration of 10 mg/kg of the compound.
For assay [2], the system named is Rattus norvegicus. Briefly: Effect on increase in reflex latent time after administration of 1 mg/kg of the compound. It counts as functional. The essentials: (§1)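 Rats (180-200 g), scopolamine-induced amnesia in a step-through passive avoidance task. Scopolamine 2 mg/kg ip 15 min before training; test substance suspended in 0.5% Tween-80, given ip at 1 or 10 mg/kg 30 min before training; vehicle controls. Retention tested 24 h later: latency to enter dark chamber (max 180 s) and % animals not entering. n=12 per group.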

In assay [3] the test system is Rattus norvegicus. Kind of assay: Effect on latency to enter dark chamber after administration of 1 mg/kg of the compound. It counts as functional. The essentials: as §1
For assay [4], the system named is Rattus norvegicus. Kind of assay: Effect on increase in reflex latent time after administration of 600 mg/kg of the compound. Type of assay: functional.
The test system of assay [5] is Rattus norvegicus. Briefly: Effect on increase in reflex latent time after administration of 400 mg/kg of the compound. Type of assay: functional.
The species entered for assay [6] is Rattus norvegicus. Kind of assay: […]. It counts as functional. As to conditions: dose 400 mg/kg.
In assay [7] the test system is Rattus norvegicus. Briefly: Effect on increase in reflex latent time after administration of 10 mg/kg of the compound. It counts as functional. The essentials: as §1

On to `Cc1csc(/N=C/c2ccc([N+](=O)[O-])cc2)n1`, for which the figures for the Number in assay [1] and in assay [3] were 50% and 42%, respectively. For the same compound, the Time was determined as 76 s in assay [2] and 126 s in assay [3].
In assay [2], `CN1[C@@H]2C[C@@H](OC(=O)[C@H](CO)c3ccccc3)C[C@H]1[C@@H]1O[C@@H]12` [SCOPOLAMINE] returned a Time of 53 s. The compound also registered a Number in assay [3] of 17%.
As for `C(=N\c1nc(-c2ccccc2)cs1)/c1ccccc1`, the Number in assay [1] stood at 33%; in assay [3], 0%. In addition, the Time in assay [2] came to 12 s; in assay [3], 68 s.
In the same order, the values of `Clc1ccc(/C=N/c2nccs2)cc1` are 66%, 25%, 61 s and 123 s.
For `NC(=O)CN1CCCC1=O` [PIRACETAM], the figures for the Number in assay [4] and in assay [6] were 58% and 33%, respectively. In assay [5], this compound displayed a Time of 75 s.
As for `Oc1ccc(/C=N/c2nc3ccccc3s2)cc1`, the Number in assay [1] is on record as 0%; in assay [3], 58%. The Time in assay [2] was found to be 104 s; in assay [3] it was 15 s.
In the same order, the values of `O=[N+]([O-])c1ccc(/C=N/c2nc(-c3ccccc3)cs2)cc1` are 42%, 58%, 157 s and 88 s.
On to `CC(=O)N1CCOC1c1cccc(Cl)c1` (configuration not stated), for which the values for the Number in assay [7] and in assay [3] were 58% and 0%, respectively. Moreover, the Time amounted to 25 s in assay [2] and 103 s in assay [3].
In the case of `Oc1ccc(/C=N/c2nccs2)cc1`, the Number in assay [1] turned out to be 14%; in assay [3], 42%. Besides, the Time in assay [2] is 96 s; in assay [3] it was 41 s.
`O=[N+]([O-])c1ccc(/C=N/c2nccs2)cc1`: the Number in assay [1] came to 50%; in assay [3] it was 42%. The Time in assay [2] was 68 s; in assay [3] it was 129 s.

Source of the values: ChEMBL document CHEMBL1138827, “Design of new cognition enhancers: from computer prediction to synthesis and biological evaluation” (2004).
